Reference: ChEMBL document CHEMBL1629542, “Epigallocatechin gallate inactivates clinical isolates of herpes simplex virus” (Antimicrob Agents Chemother, 2008)

Key:
[1] = system: Human alphaherpesvirus 2; test: Antiviral activity against Human herpesvirus 2 strain 333 infected in African green monkey CV1 cells assessed as log reduction in viral titer at 100 uM; assay type: functional, CV-1
How it was run: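 Lab strain HSV-2 333 was grown and titrated either in CV-1 cells or in Vero cells. Virus was incubated with 100 μM EGCG for 60 min, then titrated as tenfold dilutions for 5 days at 37°C with CPE scoring. Reed-Muench TCID50 of treated versus control virus gave the titer decrease. Mean of three experiments.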

[2] = system: Human alphaherpesvirus 1; test: Antiviral activity against Human herpesvirus 1 F1 infected in African green monkey Vero cells assessed as log reduction in viral titer at 100 uM

Structure (SMILES) | FC [1] | FC [2]
O=C(O[C@@H]1Cc2c(O)cc(O)cc2O[C@@H]1c1ccc(O)c(O)c1)c1cc(O)c(O)c(O)c1 [EPICATECHIN GALLATE] | >=1 | 
O=C(O[C@@H]1Cc2c(O)cc(O)cc2O[C@H]1c1cc(O)c(O)c(O)c1)c1cc(O)c(O)c(O)c1 [GALLOCATECHIN GALLATE] | 4 | 3.5
